Laboratory results: ChEMBL document CHEMBL1221380, “Structure-activity relationships of mononuclear metal-thiosemicarbazone complexes endowed with potent antiplasmodial and antiamoebic activities” (Bioorg Med Chem, 2010)

Columns and labels:
[1] = test system: Plasmodium falciparum; experiment: Antiplasmodial activity against Plasmodium falciparum W2 after 24 hrs by [3H]hypoxanthine incorporation assay; type: functional, organism-based
Procedure, shortened: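 Chloroquine-resistant, mefloquine-sensitive W2 clone grown in human O+ erythrocytes in RPMI 1640 with 10% human plasma; 1–2% parasitemia, 2.5% hematocrit. Five concentrations in 4% DMSO in hypoxanthine-free RPMI, 24 h. [3H]-hypoxanthine uptake vs untreated wells; IC50 from triplicates, mefloquine standard.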

[2] = Cytotoxicity against BALB/c mouse splenocyte by [3H]thymidine incorporation assay; type: cell-based
Procedure, shortened: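 Splenocytes (5 × 10^6 per well) in DMEM with 10% FCS and 50 µg/mL gentamycin; tested at 1.1, 3.3, 11, 33 and 100 µg/mL in triplicate with 3H-thymidine (1 µCi per well), 24 h, 37 °C, 5% CO2. Value is highest non-cytotoxic concentration, i.e. reducing incorporation by under 10% versus untreated.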

[3] = test system: Entamoeba histolytica; experiment: Antiamoebic activity against Entamoeba histolytica HM1:IMSS after 72 hrs by microplate method; type: functional, organism-based; details: HM-1:IMSS
Procedure, shortened: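 Trophozoites grown in TYI-S-33 medium; samples dissolved in DMSO then medium to 1 mg/mL, diluted to 0.1 mg/mL, twofold serial dilutions in plate; final DMSO ≤0.1%. 10^5 organisms/mL added, plate gassed with nitrogen 10 min, 37 °C for 72 h. OD at 490 nm; % inhibition vs log dose, linear regression for IC50. Triplicates, repeated thrice; metronidazole standard.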

[4] = Inhibition of beta-hematin formation after 18 hrs by microtiter plate assay; type: functional

| IC50 [1] | IC50 [3] | SMILES | highest non-cytotoxic concentration [2] | IC50 [4] |
| --- | --- | --- | --- | --- |
| 20.3 µM | 10.1 µM | S=C(N/N=C/c1ccco1)NC1CCCCC1 | 33 µg/mL | – |
| 21.8 µM | 9.07 µM | CN(C(=S)N/N=C/c1ccco1)C1CCCCC1 | > 100 µg/mL | – |

The next lines start with the compound.

| SMILES | IC50 [1] | IC50 [3] | highest non-cytotoxic concentration [2] | IC50 [4] |
| --- | --- | --- | --- | --- |
| S=C(N/N=C/c1ccco1)N1CCCCCC1 | 35.8 µM | 12.1 µM | > 100 µg/mL | – |
| CC1CCN(C(=S)N/N=C/c2ccco2)CC1 | 36.2 µM | 8.02 µM | 100 µg/mL | – |
| CCN(CC)CCCC(C)Nc1ccnc2cc(Cl)ccc12.O=P(O)(O)O.O=P(O)(O)O (centres undefined) [CHLOROQUINE PHOSPHATE] | – | – | – | 1.3 µg/mL |
| OC(c1cc(C(F)(F)F)nc2c(C(F)(F)F)cccc12)C1CCCCN1 (centres undefined) [MEFLOQUINE] | 0.039 µM | – | – | – |
